In data set [1] the test system is Middle East respiratory syndrome-related coronavirus. Briefly: Antiviral activity against MERS-CoV KOR/KNIH/002_05_2015 infected in African green monkey Vero cells expressing viral spike protein by immunofluorescence assay. The note with it: KOR/KNIH/002_05_2015, Vero. The class given is functional, organism-based.
Data set [2] concerns Vero. Briefly: (§1) Cytotoxicity against African green monkey Vero cells assessed as reduction in cell viability. Type of data set: cell-based. The following applies: chlorocebus sabaeus, vero.
A short description of data set [3]: Oral bioavailability in rat at 5 mg/kg. The class given is ADME, organism-based. The note with it: in vivo. The procedure, abridged:
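Rats dosed at 5 mg/kg p.o., with comparison i.v. dosing at 2 mg/kg; n = 3 per route, three determinations.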

Data set [4] has as its system NIH3T3. Briefly: Cytotoxicity against mouse NIH/3T3 cells assessed as reduction in cell viability. The class given is cell-based.
Data set [5] can be described thus: Half life in rat at 2 mg/kg, iv. Type of data set: ADME, organism-based. The note with it: in vivo.
Data set [6] can be described thus: AUC (0 to 24 hrs) in rat at 2 mg/kg, iv. Type of data set: ADME, organism-based. On the set-up: time < 24 hr, dose 2 mg/kg, route intravenous. The note with it: in vivo. The procedure, abridged: (§2)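 Rats given single doses, 2 mg/kg intravenously or 5 mg/kg orally, with three animals per route (n = 3). Each parameter is taken from three determinations.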
Data set [7] is described as follows: Metabolic stability in rat microsomes assessed as parent compound remaining measured after 30 mins. Type of data set: ADME, Microsome. The note with it: read-out: Stability.
Data set [8] in a line: Clearance in rat at 2 mg/kg, iv. The note with it: in vivo. Type of data set: ADME, organism-based. The procedure, abridged:
as §2

Data set [9] can be described thus: Metabolic stability in human microsomes assessed as parent compound remaining measured after 30 mins. Type of data set: ADME, Microsome. The note with it: read-out: Stability.
A short description of data set [10]: Cmax in rat at 5 mg/kg, po. The following applies: in vivo. On the set-up: dose 5 mg/kg, route oral. The class given is ADME, organism-based. In a few lines: as §2
The test system of data set [11] is HFL1. Briefly: Cytotoxicity against human HFL1 cells assessed as reduction in cell viability. The class given is cell-based.
Data set [12] can be described thus: AUC (0 to infinity) in rat at 2 mg/kg, iv. Type of data set: ADME, organism-based. On the set-up: dose 2 mg/kg, route intravenous, time infinity. The note with it: in vivo. The procedure, abridged: as §2
Data set [13] has as its system CHO-K1. In words: Cytotoxicity against CHOK1 cells assessed as reduction in cell viability. The following applies: Cricetulus griseus. The class given is cell-based.
A short description of data set [14]: Metabolic stability in mouse microsomes assessed as parent compound remaining measured after 30 mins. The class given is ADME, Microsome. The following applies: read-out: Stability.
Data set [15] deals with Voltage-gated inwardly rectifying potassium channel KCNH2 (Homo sapiens, UniProt Q12809). In words: Binding affinity to human ERG.
Voltage-gated inwardly rectifying potassium channel KCNH2, sequence (Q12809 whole entry): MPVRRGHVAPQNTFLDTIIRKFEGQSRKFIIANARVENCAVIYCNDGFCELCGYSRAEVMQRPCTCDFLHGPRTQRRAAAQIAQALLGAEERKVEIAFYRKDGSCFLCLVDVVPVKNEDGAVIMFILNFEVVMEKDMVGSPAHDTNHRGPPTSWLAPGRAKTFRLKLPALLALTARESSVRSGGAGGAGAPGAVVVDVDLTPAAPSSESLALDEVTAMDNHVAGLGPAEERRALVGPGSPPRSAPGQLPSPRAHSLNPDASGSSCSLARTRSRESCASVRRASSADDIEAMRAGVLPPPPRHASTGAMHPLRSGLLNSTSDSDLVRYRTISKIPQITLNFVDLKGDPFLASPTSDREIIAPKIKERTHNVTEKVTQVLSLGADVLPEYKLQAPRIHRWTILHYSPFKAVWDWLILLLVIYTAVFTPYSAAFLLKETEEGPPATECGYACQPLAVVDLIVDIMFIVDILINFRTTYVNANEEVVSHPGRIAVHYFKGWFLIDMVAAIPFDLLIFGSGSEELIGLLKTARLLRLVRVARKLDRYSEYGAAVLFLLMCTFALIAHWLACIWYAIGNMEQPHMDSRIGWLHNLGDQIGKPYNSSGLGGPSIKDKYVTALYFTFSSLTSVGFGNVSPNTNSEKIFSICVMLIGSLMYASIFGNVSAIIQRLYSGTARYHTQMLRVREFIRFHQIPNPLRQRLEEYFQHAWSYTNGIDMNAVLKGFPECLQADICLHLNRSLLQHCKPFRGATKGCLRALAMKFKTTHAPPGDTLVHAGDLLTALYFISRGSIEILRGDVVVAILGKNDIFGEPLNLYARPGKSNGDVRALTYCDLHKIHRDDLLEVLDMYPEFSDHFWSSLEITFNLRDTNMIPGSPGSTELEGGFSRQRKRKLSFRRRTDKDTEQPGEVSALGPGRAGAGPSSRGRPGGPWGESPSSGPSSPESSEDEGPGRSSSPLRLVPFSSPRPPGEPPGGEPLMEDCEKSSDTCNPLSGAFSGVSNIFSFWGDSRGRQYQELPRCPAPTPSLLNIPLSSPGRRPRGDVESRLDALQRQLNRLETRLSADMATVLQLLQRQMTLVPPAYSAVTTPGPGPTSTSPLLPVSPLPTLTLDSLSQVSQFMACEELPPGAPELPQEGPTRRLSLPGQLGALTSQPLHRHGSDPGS
Data set [16] concerns L929. Briefly: Cytotoxicity against mouse L929 cells assessed as reduction in cell viability. The class given is cell-based.
Data set [17] can be described thus: as §1. The note with it: chlorocebus sabaeus, Vero cells. The class given is cell-based.

As usually defined, the IC50 is the point on the concentration scale where inhibition reaches its midpoint. The compound `CC(=O)c1c(NC(C)C)[nH]c2c(C(C)C)cccc2c1=O` yielded an IC50 in data set [1] of more than 25 µM.
By CC50 is commonly meant the concentration at which the toxic effect on the cells reaches its halfway point. Consider `CC(=O)c1c(N2CCCCC2)[nH]c2c(F)cc(F)cc2c1=O`, for which the IC50 in data set [1] was more than 25 µM. Besides, the CC50 in [2] was more than 25 µM.
The compound `COc1ccc(CNc2[nH]c3c(F)cc(F)cc3c(=O)c2C(C)=O)cc1` yielded an IC50 in [1] of more than 25 µM. For the same compound, in data set [2], the CC50 is more than 25 µM.
In turn, `CC(C)C(=O)c1c(Nc2ccc(F)c(F)c2F)[nH]c2c(Cl)cc(Cl)c(Cl)c2c1=O` had an IC50 in data set [1] of 0.1 µM. For the same compound, in data set [2], the cytotoxic concentration (CC50) was determined as 6.4 µM.
For `CC(=O)c1c(Nc2ccc(Cl)cc2)[nH]c2c(F)cc(F)cc2c1=O` the same measures were 1.44 µM and more than 25 µM.
The term half-life denotes the time in which the quantity being followed falls by half. As a reminder, the AUC is the area under the concentration-time curve, a measure of exposure. Broadly, the clearance is the rate of elimination divided by the concentration. By Cmax is commonly meant the maximum level reached in the sampled fluid or tissue. As a reminder, the AUC(0-inf) is total exposure, with the tail of the curve extrapolated. As for `CC(C)C(=O)c1c(Nc2ccc(F)c(F)c2F)[nH]c2c(F)cc(F)cc2c1=O`, the IC50 in data set [1] was 0.086 µM; in data set [4] it was 65.6 µM; in [11], 15.6 µM; in [13] it was 6.9 µM; in data set [15], 6.9 µM; in [16], 15.8 µM. Besides, the F in [3] was found to be 56%. Further, the half-life in data set [5] is 4.6 h. Further, the CC50 in data set [2] was more than 25 µM. This compound registered an AUC in data set [6] of 28300 ng·h/mL. Also, the remaining at 0.5 h in data set [7] stood at 44%; in data set [9], 52%; in data set [14], 35%. The same compound came in with a clearance in [8] of 1.17 mL/min/kg. For the same compound, in data set [10], the Cmax is 2320 ng/mL. This compound also had an AUC(0-inf) in [12] of 28900 ng·h/mL.
Compound `CC(=O)c1c(Nc2ccc(F)cc2F)[nH]c2c(C(F)(F)F)cc(Cl)cc2c1=O` showed an IC50 in [1] of 0.15 µM. The CC50 in data set [2] was found to be 7.3 µM.
The matching figures for `CC(=O)c1c(Nc2ccc(F)cc2F)[nH]c2c([N+](=O)[O-])cc(Cl)cc2c1=O`: 1.16 µM and more than 25 µM.
The matching figures for `CC(=O)c1c(Nc2ccc(F)cc2F)[nH]c2c(Cl)cc(Cl)c(Cl)c2c1=O`: 0.29 µM and more than 25 µM.
The matching figures for `COc1ccc(Nc2[nH]c3c(F)cc(F)cc3c(=O)c2C(C)=O)cc1`: more than 25 µM and more than 25 µM.
With `CC(=O)c1c(OCc2ccc(Cl)c(Cl)c2)[nH]c2c(F)cc(F)cc2c1=O`, in data set [1], the midpoint of inhibition, the IC50, lay at 7.8 µM. Besides, the CC50 in data set [2] is more than 25 µM.
For `CC(C)C(=O)c1c(Nc2ccc(F)c(F)c2F)[nH]c2c(Cl)ccc(Cl)c2c1=O` the same measures were 0.166 µM and 10.9 µM.
For `CCCCNc1[nH]c2c(F)cc(F)cc2c(=O)c1C(C)=O` the same measures were more than 25 µM and more than 25 µM.
For `CC(=O)c1c(Nc2ccc(F)cc2F)[nH]c2c(F)cc(Cl)cc2c1=O` the same measures were 0.98 µM and more than 25 µM.
With `CC(=O)c1c(Nc2ccc(F)c(F)c2F)[nH]c2c(F)cc(F)cc2c1=O`, the IC50 in data set [1] was determined as 0.53 µM. In addition, the CC50 in data set [2] was more than 25 µM.
In data set [1], `CC(=O)c1c(NC(C)C)[nH]c2c(C)cc(C)cc2c1=O` gave a half-maximal inhibitory concentration (IC50) of more than 25 µM.
`CC(=O)c1c(NC(C)C)[nH]c2c(C(F)(F)F)cc(Cl)cc2c1=O` came in with an IC50 in data set [1] of 0.77 µM. Further, the CC50 in data set [2] is more than 25 µM.
Regarding `CC(C)C(=O)c1c(Nc2ccc(F)cc2F)[nH]c2c(Cl)cc(Cl)c(Cl)c2c1=O`, the IC50 in [1] is 0.129 µM. The half-maximal cytotoxic concentration (CC50) in [17] is more than 25 µM.
Compound `CC(=O)c1c(NCc2ccc(F)cc2)[nH]c2c(F)cc(F)cc2c1=O` displayed an IC50 in [1] of 17.6 µM. The CC50 in [2] is more than 25 µM.
In data set [1], `CC(=O)c1c(N2CCOCC2)[nH]c2c(F)cc(F)cc2c1=O` had an IC50 of more than 25 µM. The CC50 in [2] was more than 25 µM.
Compound `CC(C)C(=O)c1c(Nc2ccc(F)cc2F)[nH]c2c(C(F)(F)F)cc(Cl)cc2c1=O` showed an IC50 in data set [1] of 0.13 µM. The CC50 in data set [2] amounted to 7.3 µM.
The matching figures for `CC(=O)c1c(Nc2ccc(Br)cc2)[nH]c2c(F)cc(F)cc2c1=O`: 1.13 µM and more than 25 µM.
For `CC(=O)c1c(NCc2ccc(F)cc2F)[nH]c2c(F)cc(F)cc2c1=O` the same measures were 5.9 µM and more than 25 µM.
For `CC(=O)c1c(Nc2ccc(F)cc2F)[nH]c2c(F)cc(F)cc2c1=O`, in data set [1], half-maximal inhibition (IC50) required 1.06 µM. In [2], the CC50 is more than 25 µM.
The matching figures for `CC(C)C(=O)c1c(Nc2ccc(F)cc2F)[nH]c2c(F)cc(F)cc2c1=O`: 0.79 µM and more than 25 µM.
The matching figures for `COc1cccc(Nc2[nH]c3c(F)cc(F)cc3c(=O)c2C(C)=O)c1`: more than 25 µM and more than 25 µM.
Regarding `CC(C)Nc1[nH]c2c(C(F)(F)F)cc(Cl)cc2c(=O)c1C(=O)c1ccccc1`, the IC50 in [1] was more than 25 µM.

For the origin of these results see ChEMBL document CHEMBL4311996 (Bioorg Med Chem Lett, 2019).
